Measurements taken from ChEMBL document CHEMBL2417499, “Structure-activity relationship studies of Niemann-Pick type C1-like 1 (NPC1L1) ligands identified by screening assay monitoring pharmacological chaperone effect” (Bioorg Med Chem, 2013).
One block for each compound: values may come before it. Calls of active or inactive are those of the source. The rule behind the calls is not given here.

Assays:
HEK293 [1] = assay: Binding affinity to human GFP-tagged NPC1L1 L1072T/L1168I mutant expressed in HEK293 cells assessed as localization to endoplasmic reticulum and plasma membrane at 3 uM after 24 hrs by fluorescence microscopic analysis; format: cell-based
Procedure, shortened: (§1)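 HEK293 cells stably expressing NPC1L1-GFP mutant from a CMV promoter, kept under G418 (0.4 mg/mL). Seeded at 6,000 cells/well on poly-lysine-coated glass in DMEM with 1% FBS. Dosed next day in 0.1% DMSO final for 24 h, then fixed in 3.7% formaldehyde and imaged at ×100. Each cell in 25 images scored ER 0 to PM 1; mean reported as % plasma membrane localization.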

[2] = biological target: T1, NPC intracellular cholesterol transporter 1 (Homo sapiens) (UniProt O15118); assay: (§2) Binding affinity to NPC1 (unknown origin)
T1 sequence (whole entry): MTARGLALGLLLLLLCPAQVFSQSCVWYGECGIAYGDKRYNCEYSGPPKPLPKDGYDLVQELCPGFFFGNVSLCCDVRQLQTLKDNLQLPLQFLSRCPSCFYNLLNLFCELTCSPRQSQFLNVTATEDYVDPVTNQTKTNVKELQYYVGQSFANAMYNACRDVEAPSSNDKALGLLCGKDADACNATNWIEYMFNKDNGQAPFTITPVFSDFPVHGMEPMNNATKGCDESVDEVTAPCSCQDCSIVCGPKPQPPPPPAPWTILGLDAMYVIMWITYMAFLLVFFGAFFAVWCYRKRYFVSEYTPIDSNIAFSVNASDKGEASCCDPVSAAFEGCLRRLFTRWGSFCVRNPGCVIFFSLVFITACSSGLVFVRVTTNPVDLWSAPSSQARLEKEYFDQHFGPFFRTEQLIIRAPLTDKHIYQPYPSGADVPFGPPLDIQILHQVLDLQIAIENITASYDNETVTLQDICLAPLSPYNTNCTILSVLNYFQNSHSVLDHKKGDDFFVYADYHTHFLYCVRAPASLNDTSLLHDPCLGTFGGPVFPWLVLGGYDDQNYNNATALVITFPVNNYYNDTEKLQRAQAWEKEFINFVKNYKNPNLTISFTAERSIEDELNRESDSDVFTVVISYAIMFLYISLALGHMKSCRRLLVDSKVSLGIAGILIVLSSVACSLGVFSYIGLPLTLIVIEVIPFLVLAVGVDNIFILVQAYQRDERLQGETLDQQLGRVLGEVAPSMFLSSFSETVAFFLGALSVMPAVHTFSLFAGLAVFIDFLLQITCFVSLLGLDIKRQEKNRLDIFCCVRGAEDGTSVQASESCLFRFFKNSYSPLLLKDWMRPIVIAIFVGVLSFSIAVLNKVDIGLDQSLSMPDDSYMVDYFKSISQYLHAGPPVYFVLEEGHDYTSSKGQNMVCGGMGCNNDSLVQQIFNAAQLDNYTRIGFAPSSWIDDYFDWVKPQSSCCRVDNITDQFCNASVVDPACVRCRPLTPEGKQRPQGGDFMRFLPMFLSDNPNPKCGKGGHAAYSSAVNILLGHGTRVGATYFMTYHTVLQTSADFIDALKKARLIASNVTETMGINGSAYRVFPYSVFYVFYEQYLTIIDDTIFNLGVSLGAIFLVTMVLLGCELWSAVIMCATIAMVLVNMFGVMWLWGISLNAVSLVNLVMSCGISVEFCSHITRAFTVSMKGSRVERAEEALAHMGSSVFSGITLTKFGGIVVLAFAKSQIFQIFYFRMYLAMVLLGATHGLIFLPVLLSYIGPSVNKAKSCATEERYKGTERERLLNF

HEK293 [3] = assay: Competitive binding affinity to human GFP-tagged NPC1L1 L1072T/L1168I mutant expressed in HEK293 cells assessed as localization to endoplasmic reticulum and plasma membrane at 0.01 to 10 uM after 24 hrs by fluorescence microscopic analysis in presence of N,N-(Dimethyl)-delta(5)-cholenamid-3beta-yl N,N-bis(2-hydroxyethyl)carbamate; format: cell-based
HEK293 [4] = assay: Binding affinity to human GFP-tagged NPC1L1 L1072T/L1168I mutant expressed in HEK293 cells assessed as localization to endoplasmic reticulum and plasma membrane at 10 uM after 24 hrs by fluorescence microscopic analysis; format: cell-based; procedure, shortened: as §1
HEK293 [5] = assay: Binding affinity to human GFP-tagged NTD-deleted NPC1L1 L1072T/L1168I mutant expressed in HEK293 cells assessed as localization to plasma membrane at 10 uM after 24 hrs by fluorescence microscopic analysis; format: cell-based
Procedure, shortened: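 HEK293 cells stably expressing the GFP-tagged NTD-deleted mutant were treated for 24 h with 0.1% final DMSO, then fixed in 3.7% formaldehyde. Cells were imaged at ×100 and scored from ER (0) to PM (1) over 25 images, reported as % plasma membrane localization.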

HEK293 [6] = assay: Binding affinity to human GFP-tagged NTD-deleted NPC1L1 L1072T/L1168I mutant expressed in HEK293 cells assessed as protein stabilization after 24 hrs by fluorescence assay; format: cell-based
Procedure, shortened: (§3)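 Stable HEK293 lines were grown to 70% confluency in phenol red-free medium in 12-well plates and exposed to vehicle or compound for 24 h. Supernatant GFP fluorescence was read and normalized to BCA total protein, n = 3.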

[7] = Binding affinity to human GFP-tagged NTD-deleted NPC1L1 L1072T/L1168I mutant expressed in HEK293 cells assessed as localization to plasma membrane after 24 hrs by fluorescence microscopic analysis; format: cell-based
Procedure, shortened: (§4)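 HEK293 cells stably expressing the GFP-tagged construct (G418 0.4 mg/mL) were seeded at 6,000 cells/well in DMEM with 1% FBS on poly-lysine-coated glass. On day 2 they were treated for 24 h, final DMSO 0.1%. Cells were fixed in 3.7% formaldehyde and imaged at ×100. Across 25 images, cells were scored ER 0 to PM 1 and averaged as % plasma membrane localization. EC50 was taken from this score.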

HEK293 [8] = assay: Binding affinity to human GFP-tagged NPC1L1 L1072T/L1168I mutant expressed in HEK293 cells assessed as protein stabilization after 24 hrs by fluorescence assay; format: cell-based; procedure, shortened: as §3
Homo sapiens = species on record: Homo sapiens; assay: Selectivity ratio of EC50 for NPC1 (unknown origin) to EC50 for human GFP-tagged NPC1L1 L1072T/L1168I mutant
[9] = biological target: T2, NPC intracellular cholesterol transporter 1 (Homo sapiens, UniProt O15118); assay: as §2
T2 sequence (O15118 whole entry): T1 sequence (whole entry)

[10] = Binding affinity to human GFP-tagged NPC1L1 L1072T/L1168I mutant expressed in HEK293 cells assessed as localization to endoplasmic reticulum and plasma membrane after 24 hrs by fluorescence microscopic analysis; format: cell-based; conditions: read-out: EC50; procedure, shortened: as §4

SMILES: CC(C)CCC[C@@H](C)[C@H]1CC[C@H]2[C@@H]3C[C@@H](O)[C@@]4(O)C[C@@H](O)CC[C@]4(C)[C@H]3CC[C@]12C
Activity (HEK293 [1]): inactive | Activity [2]: Active

SMILES: O=C1[C@H](CC[C@H](O)c2ccc(F)cc2)[C@@H](c2ccc(O)cc2)N1c1ccc(F)cc1
Activity (HEK293 [3]): inactive | Activity (HEK293 [4]): inactive

SMILES: CCCCN(CCCC)C(=O)O[C@H]1CC[C@@]2(C)C(=CC[C@H]3[C@@H]4CC[C@H]([C@H](C)CCC(=O)N(C)C)[C@@]4(C)CC[C@@H]32)C1
Activity (HEK293 [5]): inactive | Activity (HEK293 [4]): inactive

EC50 [7]: 1700 nM | Ratio EC50 (Homo sapiens): 2.5 | EC50 [9]: 1600 nM | EC50 [10]: 650 nM
SMILES: C[C@H](CCC(=O)N(C)C)[C@H]1CC[C@H]2[C@@H]3CC=C4C[C@@H](OC(=O)N(CCO)CCO)CC[C@]4(C)[C@H]3CC[C@]12C
Activity (HEK293 [6]): Active | Activity (HEK293 [8]): Dose-dependent effect
